Bioassay records (PubChem)
Hits are enriched below; roughly 12% of the tested compounds scored in any of these assays.
Wee1 stabilizer = inhibitors of human Wee1 degradation; HeLa Luc-Wee1K328M stability, luciferase luminescence; 100% = proteasome inhibitor MG132 effect; actives 1.2% (n = 220,000); reporter increase, % at 5 µM;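 active = activation above the mean of all tested compounds plus 3 SD, set per screening run, cut at about 8.8% in these data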;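 note: cells exposed to compound for 20 h before luminescence read; 0% = DMSO alone and 100% = MG132 at 30 µM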
Target sequence (P30291 whole entry K328M): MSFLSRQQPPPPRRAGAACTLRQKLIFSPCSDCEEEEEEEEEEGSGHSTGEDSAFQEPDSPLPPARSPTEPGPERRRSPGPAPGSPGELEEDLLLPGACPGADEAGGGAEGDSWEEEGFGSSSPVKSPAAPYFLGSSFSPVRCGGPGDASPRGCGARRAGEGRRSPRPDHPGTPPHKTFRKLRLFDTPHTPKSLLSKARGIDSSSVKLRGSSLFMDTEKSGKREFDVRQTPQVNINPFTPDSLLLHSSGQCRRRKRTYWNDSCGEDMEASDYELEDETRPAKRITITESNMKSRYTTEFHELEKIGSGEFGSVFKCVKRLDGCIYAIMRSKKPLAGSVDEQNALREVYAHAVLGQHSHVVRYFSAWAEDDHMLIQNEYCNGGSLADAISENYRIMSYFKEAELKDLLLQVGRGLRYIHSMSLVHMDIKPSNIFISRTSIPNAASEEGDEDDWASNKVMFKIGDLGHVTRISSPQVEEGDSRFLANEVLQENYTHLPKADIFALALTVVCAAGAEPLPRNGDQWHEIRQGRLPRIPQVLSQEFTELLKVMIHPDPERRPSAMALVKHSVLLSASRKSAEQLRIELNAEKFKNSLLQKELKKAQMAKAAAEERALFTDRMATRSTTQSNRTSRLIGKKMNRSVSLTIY
PKD1 inh = blocks activity of human protein kinase D1. PKD1 kinase fluorescence polarization assay. inhibition, % (concentration not given with the values). actives 0.056% (n = 200,000)
Rad51 HR inh = Rad51 (human) homologous recombination inhibition. Q06609. hRad51 DNA strand exchange, fluorescence dequenching. inhibition, % at 10 µM. actives 0.085% (n = 200,000);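 active = inhibition above 40% at the single screening dose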;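 note: 0% = DMSO control wells and 100% = blanks with heterologous ssDNA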
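Assay system: Human Rad51 nucleoprotein filaments preassembled on unlabelled ssDNA | Reagent: Donor/quencher-labelled 47-bp dsDNA substrate | Doses: One concentration, 10 µM final | Times: 37 °C 15-min filament assembly, 30-min compound preincubation, 15-min exchange | Technique: Fluorescein emission 520 nm, excitation 485 nm | Benchmarks: Plate control and blank wells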
CHOP inhibitor = inhibitors of CHOP induction in ER stress response. actives 3.8% (n = 220,000). inhibition, % at 10 µM. CHO-K1 CHOP-promoter luciferase, tunicamycin-induced, 15-18 h;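 active = compounds that reduced the stress-induced luciferase reporter signal by more than about 70% of percent inhibition, limit read from the data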;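 note: 0% = tunicamycin plus vehicle and 100% = wells without tunicamycin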
Arbovirus inh = blocks arbovirus infection; arbovirus infection cell-based antiviral screen; inhibition, % at 10 µM; actives 0.37% (n = 200,000); AID 1251; in the data active = inhibition above about 30%
Lmaj promast = inhibitors of Leishmania major promastigote growth; Leishmania major promastigotes, resazurin fluorescence viability; inhibition, % at 10 µM; actives 9% (n = 200,000); AID 1063;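 note: promastigotes grown with compound for 44 hours at 28 °C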
* = called active by the depositor; nt = no result given. Cut-off read from the data, not from the text of the source, unless noted: active = inhibition above about 50%; inactive = the rest.

SMILES	Wee1 stabilizer	PKD1 inh	Rad51 HR inh	CHOP inhibitor	Arbovirus inh	Lmaj promast
CCCCN(CC)Cc1ccc(CNC(=S)Nc2c(C)cc(C)cc2C)o1	8.0	3.0	20.3	-3.1	-4.4	22.1
Cc1[nH]n(-c2ncc(-c3ccccc3)s2)c(=O)c1C(c1ccc(Cl)cc1)C(C#N)C#N (stereo unspecified)	0.5	-6.0	0.7	16.6	3.3	35.1
CCN/N=C(\Cc1nc2ccccc2[nH]1)c1ccccc1	-2.1	-5.0	-6.1	19.3	-2.2	74.7*
Cc1nn(-c2ccccc2)c2sc(C(=O)N3CCCCC3)cc12	0.0	8.1	11.7	81.9*	-4.9	9.2
CN1CCN(c2ccc(C(=O)c3ccc(Br)cc3)cc2[N+](=O)[O-])CC1	2.7	8.3	-6.6	13.9	-30.1	97.9*
O=C(CSc1ccc2nnc(-c3ccc(Cl)cc3)n2n1)N1CCc2ccccc21	-2.7	1.6	nt	79.4*	0.6	1.6
Cc1cccc(NC(=O)N2CCCC2C(=O)Nc2ccccc2)c1 (stereo unspecified)	-0.3	2.9	8.3	7.3	-1.4	3.2
CCOCCCNCc1ccc(Cl)cc1	-1.7	-8.2	4.1	1.6	-10.5	69.2*
O=C(Nc1ccccc1)Nc1nnc(Cc2ccc([N+](=O)[O-])cc2)s1	5.2	-10.6	-3.5	90.3*	-22.3	-7.6
Cc1nn(Cc2ccccc2)c(C)c1NC(=O)CSc1nc(C2CC2)nc2c1cnn2-c1ccccc1	-1.5	2.2	5.2	42.0	-9.5	-2.7
CCOc1ncccc1C(=O)NCc1ccccc1	-2.8	-5.3	-1.1	47.7	-3.3	53.8*
COc1cccc(-c2c(C#N)c(N)nc3c2c(=O)nc2sccn23)c1	-2.5	-2.7	nt	-4.0	-0.8	-3.4
COc1ccc(CN2CCCCC2c2cccnc2)c(OC)c1C (stereo unspecified)	1.4	-14.7	-4.8	nt	7.6	70.4*
COc1cccc(/C=C2\CCc3ccccc3C2=O)c1	-1.4	nt	nt	-13.6	nt	nt
CC(=O)c1c(C)c(C)c2n1CCn1c(C)ccc1-2	2.3	nt	-0.8	0.9	nt	nt
CC(=O)c1ccc(NC(=S)NN2C(C)CCCC2C)cc1 (stereo unspecified)	2.4	-1.4	1.5	20.0	-1.2	-3.9
CC(C)CNC(=O)c1cccc(NC(=O)COc2cccc([N+](=O)[O-])c2)c1	1.5	2.0	nt	7.4	0.2	5.7
CCN(CC)CCCN=Cc1c(O)n(Cc2ccccc2)c(=O)c2ccccc12	-0.4	-5.5	-2.0	-15.7	-10.6	99.2*
CCN(c1ccccc1)c1nc(C#N)nc(N(CC)c2ccccc2)n1	-1.3	nt	12.8	58.5	nt	nt
COc1cc(C(=O)Nc2nnc(C3CC3)s2)ccc1OCc1c(C)noc1C	-0.7	-3.4	-8.8	10.3	-2.4	-6.3
CN(C)CCCN(C(=O)CCc1ccccc1)c1nc2ccc(Br)cc2s1	2.1	-10.1	-3.6	53.1	-24.9	61.4*
COC(=O)Cc1[nH]n(-c2nc3ccccc3s2)c(=O)c1C(C)=Nc1ccc(C)cc1	-0.8	-0.2	9.3	107.2*	1.1	-5.2
CC(C)Oc1ccc(OCCNC2CCCC2)cc1	-0.3	-1.0	-1.7	8.7	-7.2	78.8*
Cc1ccc(OCCOCCNC(C)(C)C)c([N+](=O)[O-])c1	0.5	1.2	1.1	-26.7	-1.3	91.8*
CCOC(=O)c1nc(NCc2cccc(OC)c2)c2ccccc2n1	-2.2	0.9	9.3	19.1	-2.8	43.5
SMILES	Wee1 stabilizer	PKD1 inh	Rad51 HR inh	CHOP inhibitor	Arbovirus inh	Lmaj promast
CCCOCC(O)CC(Cc1ccccc1)C(=O)NN (stereo unspecified)	-1.0	nt	0.5	2.3	nt	nt
O=C(COc1cccnc1[N+](=O)[O-])Nc1ccc(Cl)c(S(=O)(=O)N2CCOCC2)c1	-0.9	nt	-1.3	9.1	nt	nt
CC(=O)Nc1ccc(S(=O)(=O)N2CCN(c3cc(C)ccc3C)CC2)cc1	2.8	-7.1	4.6	75.1*	-7.3	-4.9
Cc1cc(NC(=O)COC(=O)C(Nc2ccc(C(F)(F)F)cc2Cl)C(C)C)no1 (stereo unspecified)	3.4	1.9	4.7	101.8*	-39.8	11.1
O=C(C1CCC1)N1CCc2cc(S(=O)(=O)NCc3ccccn3)ccc21	3.1	-7.4	-1.4	-24.1	0.3	-6.5
Cc1ccc(/C=N/c2sc3c(c2C#N)CCCCC3)o1	0.1	-1.9	1.3	77.3*	-2.8	5.4
O=C(Nc1cccc(NC(=O)c2ncn[nH]2)c1)c1cccc(Cl)c1	-0.8	10.6	13.9	17.9	-14.3	100.0*
COC(=O)c1ccc[n+](CC(=O)c2ccc(Br)cc2)c1	-2.3	-10.4	-7.7	-8.0	12.2	56.4*
O=C(O)COc1ccccc1C(Nc1cccnc1)c1cc(Cl)c2cccnc2c1O (stereo unspecified)	0.9	-0.6	-5.8	-5.8	-2.3	-4.7
Cc1nn(Cc2ccccc2)c(Cl)c1/C=N/NC(=O)CNc1cccc(C(F)(F)F)c1	-1.9	-3.4	nt	94.3*	10.1	43.6
COc1ccccc1CNC(=O)C(Cc1c[nH]c2ccccc12)NC(=O)OCc1ccccc1 (stereo unspecified)	-3.8	-5.8	1.0	41.9	-22.9	98.7*
Cc1ccc(SCCNC(=S)Nc2ccc(C)c(C)c2)cc1	2.9	-4.7	-11.5	74.6*	-4.8	9.4
NC(=S)N/N=C/c1ccc(-c2cc(Cl)cc(Cl)c2)o1	-1.6	-3.9	-6.8	34.1	-20.8	97.4*
CCCNC(=O)CCc1c(C)nc2nc(C)nn2c1C	-1.3	1.8	3.5	16.4	3.8	-7.6
O=C(NCC1CCCN(C(=O)NCc2ccccc2)C1)c1ccc2c(c1)OCO2 (stereo unspecified)	2.4	-4.1	10.8	-1.1	-4.6	-3.7
COC(=O)C(C#N)c1nc2ccccc2nc1N1CCN(Cc2ccc3c(c2)OCO3)CC1 (stereo unspecified)	nt	nt	-8.1	nt	nt	nt
CCCCc1ccc(NC2=NCC(=O)N2CCc2ccccc2)cc1	0.2	-6.9	3.4	95.0*	16.0	-4.1
COc1ccc(CNC(=S)Nc2ccc(OC)cc2)cc1	3.1	-10.6	2.0	3.9	7.2	51.9*
FC(F)(F)c1ccc(Cl)c(N/N=C/c2ccc(N3CCOCC3)s2)c1	-0.6	-5.4	-16.6	8.0	-0.8	97.6*
O=C(CNCCC1=CCCCC1)Nc1ccc(N2CCCCCC2)cc1	2.0	-4.1	2.0	5.1	-30.0	84.7*
